# Activity calls are given as the source filed them. The calls are words filed in the database; no cut-off is given here.
# Tests used:
# B16-F10 [1] = assay: Antitumor activity against B16F10 cells implanted in C57BL/6 mouse assessed as survival time at 2 mg/kg, iv administered for 2 hrs followed by irradiation with laser at 150 J/cm'2 for 10 mins (reference value: 13 days); assay type: functional, organism-based
# Outline: (§1)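 B16-F10 cells (2×10^4) inoculated subcutaneously into the right thigh of male C57BL/6 mice aged 6-8 weeks. Mice with tumours 6-8 mm in diameter were used, 5 per group. Irradiation at 678 nm diode laser, 250 mW/cm² for 10 min, 2 h after i.v. dosing. Tumour volume measured by caliper as (W²×L)/2. Survival recorded daily and analysed by Kaplan-Meier with log-rank test.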
# B16-F10 [2] = assay: Antitumor activity against B16F10 cells implanted in C57BL/6 mouse assessed as tumor growth inhibition at 2 mg/kg, iv administered for 2 hrs followed by irradiation with laser at 150 J/cm'2 for 10 mins; assay type: functional, organism-based; outline: as §1
# [3] = Aqueous solubility of the compound in PBS buffer at pH 7.4; assay type: physicochemical
# [4] = Phototoxicity in mouse B16F10 cells assessed as cell viability after 24 hrs followed by irradiation with diode laser at 10 J/cm'2 measured after 24 hrs by cell counting kit-8 based spectrophotometric analysis; assay type: functional, B16-F10
# Outline: (§2)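 Phototoxicity by CCK-8. Cells loaded with a range of compound concentrations for 24 h at 37 °C, irradiated with a 678 nm diode laser at 10 J/cm², then incubated a further 24 h. Viability read as absorbance at 450 nm after 1.5 h with CCK-8.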
# [5] = Dark toxicity in mouse B16F10 cells assessed as cell viability after 48 hrs by cell counting kit-8 based spectrophotometric analysis; parameters: species or system B16-F10; settings: for IC50 at 48 h: mouse, B16F10 cells
# Outline: (§3)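 CCK-8 dark toxicity. 5×10^3 cells seeded in 10% FBS medium (A375 in DMEM, B16-F10 in RPMI 1640). Exposed to graded compound concentrations for 48 h at 37 °C, kept in the dark. Fresh medium and CCK-8 added for 1.5 h, then absorbance read at 450 nm to give IC50. Ratio is dark IC50 over IC50 under light.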
# [6] = Ratio of IC50 for dark toxicity to IC50 for phototoxicity in human A375 cells; assay type: cell-based, A-375; settings: for selectivity ratio: A375 cells, read-out: Ratio IC50; outline: as §3
# A-375 [7] = assay: Phototoxicity in human A375 cells assessed as cell viability after 24 hrs followed by irradiation with diode laser at 10 J/cm'2 measured after 24 hrs by cell counting kit-8 based spectrophotometric analysis; assay type: functional; outline: as §2
# [8] = (§4) Dark toxicity in human A375 cells assessed as cell viability after 48 hrs by cell counting kit-8 based spectrophotometric analysis; parameters: species or system A-375; settings: human, A375 cells; outline: as §3
# [9] = Ratio of IC50 for dark toxicity to IC50 for phototoxicity in mouse B16F10 cells by cell counting kit-8 based spectrophotometric analysis; parameters: species or system B16-F10; settings: for selectivity ratio: B16F10 cells, read-out: Ratio IC50; outline: as §3
# [10] = Ratio of IC50 for dark toxicity to IC50 for phototoxicity in mouse B16F10 cells by MTT assay; assay type: cell-based, B16-F10
# Outline: (§5)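 B16-F10 cells in RPMI 1640 with 10% FBS. Dark arm: compound for 48 h. Light arm: compound for 24 h, then 678 nm diode laser at 10 J/cm², then a further 24 h. Read-out by MTT for 4 h, formazan dissolved in DMSO, absorbance at 490 nm. Ratio is dark IC50 over light IC50.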
# [11] = Dark toxicity in mouse B16F10 cells assessed as cell viability after 48 hrs by MTT assay; assay type: cell-based, B16-F10; outline: as §5
# [12] = (§6) Phototoxicity in mouse B16F10 cells assessed as cell viability after 24 hrs followed by irradiation with diode laser at 10 J/cm'2 measured after 24 hrs by MTT assay; assay type: functional, cell-based, B16-F10; outline: as §5
# A-375 [13] = assay: as §4; settings: a-375; outline: as §3
# [14] = Ratio of IC50 for test compound to IC50 for verteporfin for dark toxicity in mouse B16F10 cells by cell counting kit-8 based spectrophotometric analysis; parameters: species or system B16-F10; settings: read-out: Ratio IC50
# B16-F10 [15] = assay: Phototoxicity in mouse B16F10 cells assessed as reduction in cell surviving fraction by irradiation with diode laser at 10 J/cm'2 after 24 hrs by cell counting kit-8 based spectrophotometric analysis; assay type: functional
# Outline: (§7)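 Survival fraction after PDT. Cells held 24 h at 2 µM or 0.2 µM, irradiated at 678 nm with 10 J/cm², then cultured another 24 h. Viability measured by CCK-8 at 450 nm.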
# [16] = Ratio of IC50 for dark toxicity to IC50 for phototoxicity in human A375 cells by CCK-8 assay
# [17] = Ratio of IC50 for test compound to IC50 for verteporfin for dark toxicity in human A375 cells by cell counting kit-8 based spectrophotometric analysis; parameters: species or system A-375; settings: read-out: Ratio IC50
# [18] = Drug uptake in endoplasmic reticulum of mouse B16F10 cells at 10 uM incubated in dark for 24 hrs by ER tracker green dye based confocal microscopy; assay type: ADME, cell-based; settings: b16-f10, 24 h
# [19] = Dark toxicity in mouse B16F10 cells assessed as reduction in cell surviving fraction at 50 to 300 uM after 48 hrs by cell counting kit-8 based spectrophotometric analysis; settings: b16-f10, 48 h
# Outline: (§8)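 Survival fraction measured in the dark by CCK-8 after 48 h exposure at 37 °C to 300 µM or 50 µM. Cells were in 10% FBS medium (A375 in DMEM, B16-F10 in RPMI 1640). Viability read as absorbance at 450 nm after 1.5 h with CCK-8.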
# B16-F10 [20] = assay: Antitumor activity against B16F10 cells implanted in C57BL/6 mouse assessed as tumor growth inhibition at 1 mg/kg, iv administered for 2 hrs followed by irradiation with laser at 150 J/cm'2 for 10 mins; assay type: functional, organism-based; outline: as §1
# A-375 [21] = assay: Phototoxicity in human A375 cells assessed as reduction in cell surviving fraction by irradiation with diode laser at 10 J/cm'2 after 24 hrs by cell counting kit-8 based spectrophotometric analysis; assay type: functional; outline: as §7
# B16-F10 [22] = assay: Induction of apoptosis in mouse B16F10 cells assessed as necrotic/late apoptotic cells at 5 uM after 24 hrs followed by irradiation with diode laser at 10 J/cm'2 by alexa fluor 488 annexin V/PI double staining based flow cytometry (reference value: 1.94%); assay type: functional
# B16-F10 [23] = assay: Induction of apoptosis in mouse B16F10 cells assessed as early apoptotic cells at 5 uM after 24 hrs followed by irradiation with diode laser at 10 J/cm'2 by alexa fluor 488 annexin V/PI double staining based flow cytometry (reference value: 0.08%); assay type: functional
# [24] = Drug uptake in golgi apparatus of mouse B16F10 cells at 10 uM incubated in dark for 24 hrs by golgi tracker green dye based confocal microscopy; assay type: ADME, cell-based; settings: b16-f10, 24 h
# A-375 [25] = assay: Dark toxicity in human A375 cells assessed as reduction in cell surviving fraction at 50 to 300 uM after 48 hrs by cell counting kit-8 based spectrophotometric analysis; settings: a-375, 48 h; outline: as §8
# B16-F10 [26] = assay: Induction of apoptosis in mouse B16F10 cells assessed as necrotic/late apoptotic cells at 2 uM after 24 hrs followed by irradiation with diode laser at 10 J/cm'2 by alexa fluor 488 annexin V/PI double staining based flow cytometry (reference value: 1.94%); assay type: functional
# B16-F10 [27] = assay: as §6; assay type: functional, cell-based; outline: as §5
# B16-F10 [28] = assay: Induction of apoptosis in mouse B16F10 cells assessed as early apoptotic cells at 2 uM after 24 hrs followed by irradiation with diode laser at 10 J/cm'2 by alexa fluor 488 annexin V/PI double staining based flow cytometry (reference value: 0.08%); assay type: functional
# [29] = Drug uptake in mitochondria of mouse B16F10 cells at 10 uM incubated in dark for 24 hrs by mito tracker green FM dye based confocal microscopy; assay type: ADME; settings: b16-f10, 24 h
# B16-F10 [30] = assay: Induction of apoptosis in mouse B16F10 cells assessed as necrotic/late apoptotic cells after 24 hrs followed by irradiation with diode laser at 10 J/cm'2 by alexa fluor 488 annexin V/PI double staining based flow cytometry; assay type: functional, cell-based
# [31] = Drug uptake in lysosomes of mouse B16F10 cells at 10 uM incubated in dark for 24 hrs by lyso tracker green dye based confocal microscopy; assay type: ADME, cell-based, Lysosome; settings: b16-f10, 24 h
# [32] = Antitumor activity against B16F10 cells implanted in C57BL/6 mouse assessed as survival time at 1 mg/kg, iv administered for 2 hrs followed by irradiation with laser at 150 J/cm'2 for 10 mins (reference value: 13 days); assay type: functional, B16-F10
# [33] = Drug uptake in nucleus of mouse B16F10 cells at 10 uM incubated in dark for 24 hrs by confocal microscopy; assay type: ADME, cell-based; settings: b16-f10, 24 h
# B16-F10 [34] = assay: Phototoxicity in mouse B16F10 cells assessed as reduction in cell surviving fraction by irradiation with diode laser at 10 J/cm'2 at 5 uM after 24 hrs by cell counting kit-8 based spectrophotometric analysis; assay type: functional
# Outline: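 B16-F10 cells exposed to 5 µM for 24 h, then given varying 678 nm laser light doses. After a further 24 h, survival fraction was read by CCK-8 absorbance at 450 nm.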
# [35] = Mus musculus, B16-F10, light or radiation study, 24 h
# [36] = Homo sapiens, A-375, light or radiation study, 24 h
compound,measurement,setting,value
VERTEPORFIN [listing 1 of 2 here],MST,B16-F10 [1],18 days
same,TGI,B16-F10 [2],Active
C=Cc1c(C)c2cc3nc(c(C(=O)OC)c4[nH]c(cc5nc(cc1[nH]2)C(C)=C5CC)c(C)c4C(=O)OC)[C@@H](CCC(=O)O)[C@@H]3C,solubility,[3],< 1.6 µM
same,IC50,[4]; [35],300 nM
same,IC50 at 48 h,[5],15700 nM
same,selectivity ratio,[6],60.2
same,IC50,A-375 [7]; [36],520 nM
same,IC50 at 48 h,[8],31300 nM
same,selectivity ratio,[9],52.2
VERTEPORFIN [listing 2 of 2 here],Ratio IC50,[10]; b16-f10,23.39
same,IC50,[11]; b16-f10,25000 nM
same,IC50,[12]; b16-f10,1070 nM
same,IC50,[4]; b16-f10,1200 nM
same,IC50,[5]; b16-f10,24900 nM
same,Ratio IC50,[6]; a-375,17.64
same,IC50,A-375 [7]; a-375,2060 nM
same,IC50,A-375 [13],36300 nM
same,Ratio IC50,[9]; b16-f10,20.77
C=Cc1c(C)c2cc3nc(c(C(=O)OC)c4[nH]c(cc5nc(cc1[nH]2)C(C)=C5CC)c(C)c4C(=O)OC)[C@@H](CCC(=O)N[C@@H](CC(=O)O)C(=O)O)[C@@H]3C,selectivity ratio,[14],> 8.3
same,solubility,[3],41.7 µM
same,Activity,B16-F10 [15],Dose-dependent effect
same,selectivity ratio,"[10]; B16F10 cells, read-out: Ratio IC50",> 400
same,selectivity ratio,[16],> 306
same,selectivity ratio,[17],> 8.3
same,Drug uptake,[18],Active
same,Activity,[19],Non-toxic
same,TGI,B16-F10 [20],Active
same,Activity,A-375 [21],Dose-dependent effect
same,Activity,B16-F10 [22],82.05%
same,Activity,B16-F10 [23],5.61%
same,IC50 at 48 h,"[11]; mouse, B16F10 cells",> 300000 nM
same,Drug uptake,[24],Active
same,Activity,A-375 [25],Non-toxic
same,Activity,B16-F10 [26],68.23%
same,IC50,[12]; [35],750 nM
same,Activity,B16-F10 [27],Dose-dependent effect
same,Activity,B16-F10 [28],0.3%
same,Drug uptake,[29],Active
same,IC50,[4]; [35],680 nM
same,IC50 at 48 h,[5],> 300000 nM
same,Activity,B16-F10 [30],Dose-dependent effect
same,Drug uptake,[31],Active
same,selectivity ratio,[6],> 306
same,MST,[32],21 days
same,Drug uptake,[33],Not Active
same,Activity,B16-F10 [34],Active
same,IC50,A-375 [7]; [36],980 nM
same,IC50 at 48 h,[8],> 300000 nM
same,selectivity ratio,[9],> 441

# From ChEMBL document CHEMBL3822438, “Chlorin p6-Based Water-Soluble Amino Acid Derivatives as Potent Photosensitizers for Photodynamic Therapy” (J Med Chem, 2016)
